An excerpt weighted towards active compounds, which were near 4.5% of everything screened.
MrgX1 ag: activates human MrgX1 receptor signaling; AID 588627; Q96LB2; B-score at 10 µM; MrgX1-HEK293 cells, Fluo-4 calcium fluorescence, agonist mode; active compounds read high; hit rate 0.44% among 310,000;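 active = calcium response B-score plate-corrected fluorescence ratio at least 3 library SD, with starting fluorescence B-score inside 5 SD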
Target sequence (Q96LB2 whole entry, looked up): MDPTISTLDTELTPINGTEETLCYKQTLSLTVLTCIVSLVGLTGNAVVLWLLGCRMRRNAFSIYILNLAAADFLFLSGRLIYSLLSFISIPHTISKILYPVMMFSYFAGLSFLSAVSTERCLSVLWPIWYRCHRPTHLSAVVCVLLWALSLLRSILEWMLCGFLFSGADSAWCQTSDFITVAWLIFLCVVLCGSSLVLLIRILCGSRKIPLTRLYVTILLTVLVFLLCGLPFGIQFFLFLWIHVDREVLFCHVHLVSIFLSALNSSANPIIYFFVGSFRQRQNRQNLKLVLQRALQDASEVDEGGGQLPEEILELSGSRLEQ
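Assay system: MrgX1-expressing HEK293 cells / Amount: fifteen thousand cells per well / Doses: test compound in the initial addition of three / Timing: cells plated overnight, dye loaded 0.5 h 37 °C, 0.5 h room temperature / Technique: kinetic calcium dye fluorescence, Fluo-4 NW / Control set: positive and negative controls per plate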
RGS4 block: human RGS4 inhibition. HEK293 M3R/RGS4 inducible, Fluo-4 calcium flux; active compounds read high; triggered by carbachol at its EC20. B-score at 10 µM. hit rate 0.45% among 310,000;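 active = B-score, a plate-corrected calcium signal, over three deviations above library mean, with baseline fluorescence within five deviations of library mean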;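 also: RGS4 expression induced by doxycycline in cells with stable M3 receptor; B-score is computed from the integrated fluorescence ratio over baseline after carbachol; higher B-score means a larger calcium signal and so more RGS4 inhibition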
Target sequence (P49798 whole entry, looked up): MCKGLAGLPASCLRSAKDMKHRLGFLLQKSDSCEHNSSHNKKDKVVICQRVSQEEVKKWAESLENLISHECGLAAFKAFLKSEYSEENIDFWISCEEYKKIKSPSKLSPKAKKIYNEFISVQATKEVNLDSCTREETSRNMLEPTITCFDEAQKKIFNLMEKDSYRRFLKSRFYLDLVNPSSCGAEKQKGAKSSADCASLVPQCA
PHOSPHO1 inh: inhibitors of human PHOSPHO1 phosphatase | Q8TCT1 | recombinant PHOSPHO1, absorbance phosphatase assay | inhibition, % at 13.3 µM | hit rate 1.1% among 290,000; in the data active = inhibition above about 60%
RGS4 pot: potentiators or activators of RGS4. HEK293 M3R/inducible RGS4, carbachol calcium flux Fluo4; active compounds read low. B-score at 10 µM. hit rate 0.92% among 310,000;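 active = B-score of the integrated calcium signal more than 4 SD below the library mean, with starting fluorescence not abnormally high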;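 also: negative B-score means reduced calcium response which marks RGS4 activation or potentiation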
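Test system: HEK293 cells with stable M3R and inducible RGS4; also added: carbachol at ECmax as muscarinic agonist stimulus; schedule: dye loading 30 min 37 °C, buffer rest 30 min RT; technique: kinetic calcium fluorescence imaging with Fluo4-AM dye, 2 µM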
MrgX1 antag: antagonists of human MrgX1 receptor; MRGX1-HEK293 calcium flux, Fluo-4, BAM8-22 antagonism; active compounds read low; AID 588676; Q96LB2; hit rate 1.3% among 310,000; B-score at 10 µM;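 active = calcium-response B-score plate-corrected more than 3 library SD below zero, starting fluorescence within 5 deviations, no agonist response on first addition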;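 also: peak minus trough fluorescence over baseline after final BAM8-22 challenge near maximal dose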
MrgX1 PAM: human MrgX1 positive allosteric modulation, primary screen. Q96LB2. MrgX1-HEK293, Fluo-4 calcium flux, FDSS; active compounds read high. B-score at 10 µM. hit rate 0.63% among 310,000. AID 588675;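 active = plate-corrected calcium response at least 3 library SD above typical, normal starting fluorescence, not activating the receptor alone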;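 also: compound read alongside a low EC10 to EC30 dose of BAM8-22 agonist; peak minus trough fluorescence over baseline measured at the second addition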
Numbers without * were called inactive; i = inactive; . = no result given.

SMILES	MrgX1 ag	RGS4 block	PHOSPHO1 inh	RGS4 pot	MrgX1 antag	MrgX1 PAM
COc1ccccc1CCn1cnc2c3cc(C)ccc3n(C)c2c1=O	i	i	3	-7*	i	i
COc1ccc(NS(=O)(=O)c2cccc(C(=O)NCC(c3ccc(OC)cc3)N3CCOCC3)c2)cc1 (stereo not drawn)	i	i	48	i	-4.7*	i
Nc1nnnn1/N=C/c1ccccc1OCc1ccc(Cl)cc1	i	i	0	i	i	i
O=C(Cc1ccc(S(=O)(=O)N2CCOCC2)s1)NCCOc1ccccc1	i	i	.	i	i	i
COc1ccc(N2CCN(c3ncnc4scc(-c5ccc(F)cc5)c34)CC2)cc1	i	i	21	i	i	i
N#C/C(=C\c1ccccc1[N+](=O)[O-])C(=O)NC1CCCCC1	35*	i	8	i	i	i
COc1ccc(NC(=O)C2CCCN(C(=O)Nc3ccc(F)cc3)C2)cc1OC (stereo not drawn)	i	i	31	i	i	i
COCCCNC(=S)NNC(=S)Nc1cccc(Cl)c1	i	i	-23	i	i	i
CCOC(=O)N1CCN(c2nc(N(c3ccccc3)c3ccccc3)nc(-n3ccnc3)n2)CC1	i	i	37	-7.1*	i	i
CC(C)CNC(=S)NNC(=O)c1ccc(OC(F)F)cc1	i	i	94*	i	i	i
CCC[n+]1c2ccccc2cc2ccccc21	26*	i	14	i	i	i
CC(C)c1ccc(NC(=O)[C@@H](C)NC(=O)[C@@H]2Cc3ccccc3CN2)cc1	i	i	38	-7.4*	i	i
CC1CC(C)(C)CC2(C1)NC(=S)N(c1ccccc1)N2 (stereo not drawn)	i	.	98*	.	i	i
COc1ccc(NC(=S)NNC(=O)Cn2nc([N+](=O)[O-])cc2C)cc1	i	i	79*	i	i	i
CCC(C(=O)Nc1ccc2c(c1)OCCO2)n1c(=O)[nH]c2ccccc2c1=O (stereo not drawn)	i	i	10	i	i	i
O=C(c1cccc(C(F)(F)F)c1)C1CCCN(Cc2cccc(OCCO)c2)C1 (stereo not drawn)	i	i	-2	-7*	i	i
O=C(NC(C(=O)N/N=C/c1cc([N+](=O)[O-])ccc1O)c1n[nH]c(=O)c2ccccc12)c1ccccc1 (stereo not drawn)	i	i	22	i	i	i
COC1CCN(C(=O)CC2C(=O)NCCN2CC(C)(C)C)CC1 (stereo not drawn)	i	i	27	i	i	i
O=C(N/N=C/c1ccccn1)c1cccc(S(=O)(=O)Nc2ccccc2Cl)c1	i	i	28	i	i	16*
NC(=O)CSc1ncc(-c2ccccc2)[nH]1	i	i	74*	i	i	i
CN1C(=S)N(c2cccnc2)C(=O)/C1=C\c1ccc(N(C)C)cc1	.	i	-4	i	.	.
CC(CCc1ccccc1)NC(=O)/C=C/c1ccccc1 (stereo not drawn)	i	i	64*	i	i	i
C/C(=N/Nc1nc(-c2ccc(Cl)cc2)cs1)c1cccs1	i	i	92*	i	i	i
COc1cccc(CN(C)C(=O)CSc2nc3ccccc3[nH]2)c1OC	i	i	15	i	i	i
O=C(CC(=O)Nc1ccc(F)cc1)Nc1ccc(F)cc1	i	i	-4	i	i	i
SMILES	MrgX1 ag	RGS4 block	PHOSPHO1 inh	RGS4 pot	MrgX1 antag	MrgX1 PAM
COc1ccccc1C(=O)Nc1c(C(=O)N(CCN(C)C)Cc2ccco2)oc2ccccc12	i	i	23	i	i	i
COc1ccccc1OCCNC(=O)CC(NC(C)=O)c1ccccc1 (stereo not drawn)	i	i	25	i	i	i
O=C1C(Cl)=C(NC2CCCCC2)C(=O)N1c1ccc(Cl)cc1	i	i	-1	i	i	15*
CCOC(=O)C1=C(CSc2nc(C)cc(C)c2C#N)OC(N)=C(C#N)C1c1cccs1 (stereo not drawn)	i	.	-67	.	i	i
COCCn1c(SC(C)C(=O)Nc2ccc(N3CCOCC3)cc2)nnc1-c1ccncc1 (stereo not drawn)	i	i	.	i	i	i
CCCC(NC(=S)NCC1CCCO1)C12CC3CC(CC(C3)C1)C2 (stereo not drawn)	i	i	-16	i	i	i
CCCCn1c(-c2csc3c2CCC(C)C3)n[nH]c1=S (stereo not drawn)	i	i	84*	i	i	i
Cc1ccc(/C=C2\Oc3c(ccc(O)c3CN3CCN(C)CC3)C2=O)cc1	i	i	-5	-9.6*	i	i
COc1ccc(C2=NN(c3nc(C(=O)O)cs3)C(O)(C(F)(F)F)C2)c(OC)c1 (stereo not drawn)	i	i	-95	i	-6.5*	i
O=S(=O)(NCC(c1ccc2c(c1)OCO2)N1CCOCC1)c1ccccc1 (stereo not drawn)	i	i	.	i	i	i
CCN1CCN(Cc2c(O)ccc3c2O/C(=C\c2ccc(C)cc2)C3=O)CC1	i	i	-10	i	i	i
CCN1C(=O)[C@H]2[C@@H](c3ccc(-c4ccc(C(C)=O)cc4)cc3)N3CCC[C@@]3(C(=O)OC)[C@H]2C1=O	i	i	.	i	i	i
Cn1cc(C(=O)N/N=C/c2cccc([N+](=O)[O-])c2)c2ccccc21	i	i	42	i	i	i
O=C(NC1CCS(=O)(=O)C1)/C(=C/c1ccc(Cl)cc1)NC(=O)c1ccccc1 (stereo not drawn)	i	i	181*	i	i	i
CCOC(=O)CSc1nc2c(c(=O)[nH]c(=O)n2C)n1C/C=C(/C)Cl	i	i	81*	i	i	i
CCC1CCCCN1S(=O)(=O)c1ccc(-n2cnnn2)c(C)c1 (stereo not drawn)	i	i	27	i	i	i
CCCCc1noc(-c2c(-c3ccccc3Cl)noc2C)n1	i	i	-16	i	i	i
Cc1c(/C(O)=C2/C(=O)C(=O)N(CCN3CCOCC3)C2c2ccccn2)cnn1-c1ccccc1 (stereo not drawn)	i	i	60*	i	i	i
c1ccc(C2OC3c4cccc5cccc(c45)C3N2c2ccccc2)cc1 (stereo not drawn)	34*	i	2	i	i	i
O=C1NN(c2ccc(F)cc2)C(=O)/C1=C/c1cccs1	30*	i	41	i	i	i
COc1cc(/C=N/n2c(-c3ccccc3)n[nH]c2=S)cc(OC)c1O	i	i	37	i	i	i
CCN1C(=O)/C(=C\N2CCCc3ccccc32)SC1=S	i	i	15	i	i	i

Bioassay records as filed in PubChem.
